Data as given in ChEMBL document CHEMBL3526011, “Metabolic activation of mefenamic acid leading to mefenamyl-S-acyl-glutathione adduct formation in vitro and in vivo in rat” (Drug Metab Dispos, 2012).
Each block holds one compound with its values, some of them ahead of it.

What was measured:
[1] = Drug metabolism in human hepatocytes assessed as MFA-SCoA at 100 uM by reverse phase LC-MS/MS analysis; type: ADME, cell-based, Hepatocyte
Summary of the method: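 MFA 100 µM with human hepatocytes (2 million viable cells/ml, William's E pH 7.4, 37°C, 95% O2/5% CO2). For the acyl-CoA thioester, quench was acetonitrile without formic acid plus CBZ, followed by hexane extraction. The aqueous layer was analysed by positive-ion LC-MS/MS MRM (m/z 991→224 and 484).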

[2] = Drug metabolism in rat hepatocytes assessed as MFA-1-beta-O-G at 100 uM by positive ion LC-MS/MS analysis; type: ADME, cell-based, Hepatocyte
Summary of the method: (§1)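 Rat hepatocytes at 2 million viable cells/ml in William's E (pH 7.4) at 37°C under 95% O2/5% CO2, with 100 µM MFA for up to 60 min. Quench times 0–60 min; n=3 incubations per point across three separate studies. Acyl-SG and glucuronide quenched with acidic acetonitrile plus CBZ; acyl-CoA quenched with acetonitrile plus CBZ, then hexane extraction. Positive-ion LC-MS/MS MRM; quantified from analyte/CBZ standard curves.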

[3] = Drug metabolism in rat hepatocytes assessed as MFA-SG at 100 uM by sensitive LC-MS/MS MRM analysis; type: ADME, cell-based, Hepatocyte; summary of the method: as §1
[4] = Drug metabolism in rat hepatocytes assessed as I-SG thioester at 100 uM at 10 mins incubation by LC-MS/MS analysis; type: ADME, cell-based, Hepatocyte
Summary of the method: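 Rat hepatocytes (2 million cells/ml, William's E pH 7.4, 37°C, 95% O2/5% CO2) incubated with (R)-ibuprofen 100 µM for 10 min, n=3. Quenched with acetonitrile/3% formic acid containing CBZ. The acyl-SG thioester was quantified by LC-MS/MS against a linear acyl-SG/CBZ peak-area-ratio standard curve.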

[5] = Drug metabolism in rat hepatocytes assessed as acyl migration isomers at 100 uM by positive ion LC-MS/MS analysis; type: ADME, cell-based, Hepatocyte
[6] = Drug metabolism in rat hepatocytes assessed as MFA-SCoA at 100 uM by reverse phase LC-MS/MS analysis; type: ADME, cell-based, Hepatocyte; summary of the method: as §1
[7] = Drug metabolism in human hepatocytes assessed as MFA-SG at 100 uM by sensitive LC-MS/MS MRM analysis; type: ADME, cell-based, Hepatocyte
Summary of the method: (§2)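 Human hepatocytes, either cryopreserved 20-donor pooled or a single-donor suspension, thawed or warmed at 37°C, washed in William's E (pH 7.4, 4 mM L-glutamate). Cells at 2 million viable/ml, >95% trypan-blue viability. Incubated with 100 µM MFA at 37°C under 95% O2/5% CO2 with orbital shaking, n=3 per time point. Quench: acetonitrile/3% formic acid with CBZ internal standard; LC-MS/MS MRM.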

[8] = Drug level in Sprague-Dawley rat bile treated with 100 mg/kg, ip MFA after 6 hrs by LC-MS/MS analysis; type: ADME, organism-based; set-up: dose 100 mg/kg, route intraperitoneal; conditions: in vivo
Summary of the method: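 Male Sprague-Dawley rats (300–330 g, n=3) with bile-duct cannulas, housed in metabolic cages; MFA 100 mg/kg i.p. in water, pH 7.0. Artificial bile-salt supplement infused via duodenal cannula at 1 ml/h. Bile collected over 6 h into phosphoric acid on wet ice, centrifuged, and the supernatant quantified by LC-MS/MS against a linear standard curve of analyte/CBZ peak-area ratios.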

[9] = Drug metabolism in rat hepatocytes assessed as MFA-SCoA by LC-MS/MS analysis; type: ADME, cell-based, Hepatocyte
Summary of the method: (§3)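 Rat hepatocytes (2 million cells/ml, William's E pH 7.4, 37°C, 95% O2/5% CO2) incubated 10 min with MFA at 0.8–500 µM (11 levels). Quenched and processed for LC-MS/MS MRM of the acyl-SG, acyl glucuronide and acyl-CoA derivatives. Three separate experiments, n=3 incubations per concentration; mean ± S.D.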

Hepatocyte [10] = assay: Drug level in rat hepatocytes treated with 100 uM MFA by reverse phase LC-MS/MS analysis; type: ADME, cell-based; summary of the method: as §1
Hepatocyte [11] = assay: Drug level in rat hepatocytes treated with at 100 uM MFA by LC-MS/MS analysis in presence of 1000 uM Lauric acid (reference value: 9.1 +/- 4.5); type: ADME, cell-based
Summary of the method: (§4)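 Rat hepatocytes (2 million cells/ml, 0.5 ml) with 100 µM MFA for 10 min, with or without 1000 µM (−)-borneol (glucuronidation inhibitor; DMSO stock, 0.1% v/v final in controls) or 1000 µM lauric acid (acyl-CoA formation inhibitor; aqueous stock, pH 7). Triplicate incubations; LC-MS/MS MRM; results given as nM and as % of control, mean ± S.D.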

Hepatocyte [12] = assay: Drug level in rat hepatocytes treated with 15.6 uM MFA by LC-MS/MS analysis; type: ADME, cell-based; summary of the method: as §3
Hepatocyte [13] = assay: Drug level in rat hepatocytes treated with at 100 uM MFA by LC-MS/MS analysis in presence of 1000 uM (-)-borneol (reference value: 9.1 +/- 4.5); type: ADME, cell-based; summary of the method: as §4
[14] = Stability in potassium phosphate buffer at 1 uM at pH 7.4 at 37 degC; type: physicochemical; conditions: pH 7.4, 1 µM
Summary of the method: (§5)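 Acyl-CoA and acyl glucuronide (1 µM, separate incubations) in 0.1 M potassium phosphate, pH 7.4, 37°C, without GSH. Quenched at 0, 5, 8 and 15 h, n=3 per time point; % remaining determined by LC-MS/MS.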

[15] = Increase in drug level in phosphate buffer treated with 1 uM MFA-SCoA at pH 7.4 at 37 degC in presence of GSH/rat liver GST after 60 mins
Summary of the method: (§6)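 Acyl-CoA or acyl glucuronide (1 µM) with 10 mM GSH in 0.1 M potassium phosphate, pH 7.4, 37°C, additionally fortified with rat liver GST (3 units/ml). Up to 60 min; acyl-SG formation measured by LC-MS/MS and compared with incubations lacking GST.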

Hepatocyte [16] = assay: Drug level in rat hepatocytes treated with at 100 uM MFA by LC-MS/MS analysis in presence of 1000 uM (-)-borneol (reference value: 334 +/- 76); type: ADME, cell-based; summary of the method: as §4
Hepatocyte [17] = assay: Drug level in cryopreserved human hepatocytes treated with 100 uM MFA at 10 mins incubation; type: ADME, cell-based; summary of the method: as §2
[18] = Drug level in phosphate buffer treated with 1 uM MFA-1-beta-O-G at pH 7.4 at 37 degC in presence of GSH after 60 mins; type: physicochemical; conditions: pH 7.4, 1 h
Summary of the method: (§7)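 Acyl-CoA or acyl glucuronide (1 µM) in 0.1 M potassium phosphate, pH 7.4, 37°C, with 10 mM GSH, n=3. Quenched at 0, 15, 30, 45 and 60 min with acetonitrile/3% formic acid containing 1 µM CBZ. The acyl-SG product was measured by LC-MS/MS; mean ± S.D.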

Hepatocyte [19] = assay: Drug level in rat hepatocytes treated with 100 uM MFA after 60 mins; type: ADME, cell-based; conditions: 1 h; summary of the method: as §1
Hepatocyte [20] = assay: Drug level in rat hepatocytes treated with at 100 uM MFA by LC-MS/MS analysis in presence of 1000 uM Lauric acid (reference value: 334 +/- 76); type: ADME, cell-based; summary of the method: as §4
[21] = Drug level in phosphate buffer treated with 1 uM MFA SCoA at pH 7.4 at 37 degC in presence of GSH after 60 mins; type: physicochemical; conditions: pH 7.4, 1 h; summary of the method: as §7
[22] = Increase in drug level in phosphate buffer treated with 1 uM MFA-1-beta-O-G at pH 7.4 at 37 degC in presence of GSH/rat liver GST after 60 mins; summary of the method: as §6
Hepatocyte [23] = assay: Drug level in human hepatocytes treated with 100 uM MFA by sensitive LC-MS/MS MRM analysis; type: ADME, cell-based; summary of the method: as §2
Hepatocyte [24] = assay: Drug level in rat hepatocytes treated with 500 uM MFA by LC-MS/MS analysis; type: ADME, cell-based; summary of the method: as §3
[25] = Half life in rat hepatocytes; type: ADME, cell-based, Hepatocyte
Summary of the method: (§8)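 Authentic acyl-SG thioesters or acyl glucuronide (1 µM) incubated with rat hepatocytes (2 million cells/ml). Quenched at 0–30 min and analysed by LC-MS/MS for % remaining; average of two incubations per time point; half-life derived from the decline.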

GST = assay: (§9) Stability in rat liver GST assessed as degradation at 1 uM after 30 mins relative to control; type: ADME, tissue-based; conditions: rat liver GST
Summary of the method: (§10)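 Acyl-SG thioesters (1 µM) in 0.1 M phosphate buffer, pH 7.4, 37°C (0.2 ml), with or without rat liver GST at 3 units/ml. Duplicates per time point, quenched at 0–60 min with acidic acetonitrile plus CBZ and analysed directly by LC-MS/MS. Degradation at 30 min expressed relative to the no-GST control.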

[26] = Drug level in phosphate buffer treated with 1 uM I-SCoA at pH 7.4 at 37 degC in presence of GSH after 60 mins; type: physicochemical; conditions: pH 7.4, 1 h; summary of the method: as §7
Hepatocyte [27] = assay: Drug level in rat hepatocytes treated with 62.5 uM MFA by LC-MS/MS analysis; type: ADME, cell-based; summary of the method: as §3
Hepatocyte [28] = assay: Drug level in rat hepatocytes treated with at 100 uM MFA by LC-MS/MS analysis in presence of 1000 uM (-)-borneol (reference value: 619 +/-158); type: ADME, cell-based; summary of the method: as §4
Hepatocyte [29] = assay: Retention time in rat hepatocytes treated with 100 uM MFA by positive ion LC-MS/MS analysis; type: ADME, cell-based; summary of the method: as §1
Hepatocyte [30] = assay: Drug level in single-donor human hepatocytes in suspension treated with 100 uM MFA at 60 mins incubation; conditions: 1 h
Hepatocyte [31] = assay: Drug level in rat hepatocytes treated with at 100 uM MFA by LC-MS/MS analysis in presence of 1000 uM Lauric acid (reference value: 619 +/-158); type: ADME, cell-based; summary of the method: as §4
[32] = Half life in rat hepatocytes at 1 uM; type: ADME, cell-based, Hepatocyte; summary of the method: as §8
[33] = Half life in potassium phosphate buffer at 1 uM at pH 7.4 at 37 degC; type: physicochemical; summary of the method: as §5
[34] = as §9; type: ADME, tissue-based; conditions: 0.5 h, 1 µM; summary of the method: as §10

Structure (SMILES): Cc1cccc(Nc2ccccc2C(=O)SCCNC(=O)CCNC(=O)C(O)C(C)(C)COP(=O)(O)OP(=O)(O)OC[C@H]2O[C@@H](n3cnc4c(N)ncnc43)[C@H](O)[C@@H]2OP(=O)(O)O)c1C (some centres undefined)
Drug metabolism (Hepatocyte [10]): metabolite_detected
Drug metabolism (Hepatocyte [11]): 3.8 nM
Drug metabolism (Hepatocyte [12]): 6 nM
Drug metabolism (Hepatocyte [13]): 8.8 nM
Stability [14]: Stable

Structure (SMILES): Cc1cc(CC(=O)SC[C@H](NC(=O)CC[C@H](N)C(=O)O)C(=O)NCC(=O)O)n(C)c1C(=O)c1ccc(Cl)cc1
half-life [25]: 0.8 min

Structure (SMILES): CC(C)Cc1ccc(C(C)C(=O)SC[C@H](NC(=O)CC[C@H](N)C(=O)O)C(=O)NCC(=O)O)cc1 (some centres undefined)
metabolised at 0.5 h, 1 µM (GST): 11%
Drug metabolism [21]: 440 nM
Drug metabolism [26]: 440 nM
half-life [25]: 4 min

Structure (SMILES): N[C@@H](CCC(=O)N[C@@H](CSC(=O)Cc1ccccc1Nc1c(Cl)cccc1Cl)C(=O)NCC(=O)O)C(=O)O
Stability [34]: Unstable
half-life [25]: 1 min

Further lines, with some results ahead:

Drug metabolism [1]: metabolite_not_detected
Drug metabolism [2]: metabolite_detected
Drug metabolism [3]: metabolite_detected
Drug metabolism [4]: 3 nM
Drug metabolism [5]: metabolite_not_detected
Drug metabolism [6]: metabolite_detected
Drug metabolism [7]: metabolite_detected
Drug uptake [8]: 4 µg
Drug metabolism [9]: Dose-dependent effect
Structure (SMILES): Cc1cccc(Nc2ccccc2C(=O)O)c1C [MEFENAMIC ACID]

Drug metabolism (Hepatocyte [10]): metabolite_detected
Drug metabolism (Hepatocyte [16]): 387 nM
Drug metabolism (Hepatocyte [17]): 1 nM
Drug metabolism [18]: 2.7 nM
Drug metabolism (Hepatocyte [19]): 50 nM
Drug metabolism (Hepatocyte [20]): 113 nM
Drug metabolism [21]: 208 nM
Drug metabolism (Hepatocyte [23]): metabolite_detected
Drug uptake [8]: 17.4 µg
Drug metabolism (Hepatocyte [24]): 230 nM
Structure (SMILES): Cc1cccc(Nc2ccccc2C(=O)SC[C@H](NC(=O)CC[C@H](N)C(=O)O)C(=O)NCC(=O)O)c1C
fold change (FC) [15]: 1.3
fold change (FC) [22]: 6

Drug metabolism (Hepatocyte [27]): 700 nM
Drug metabolism (Hepatocyte [17]): 3500 nM
Drug metabolism (Hepatocyte [28]): 55.1 nM
Drug metabolism (Hepatocyte [19]): 1560 nM
Retention_time (Hepatocyte [29]): 11 min
Drug metabolism (Hepatocyte [30]): 18.6 µM
Drug metabolism (Hepatocyte [31]): 198 nM
half-life at 1 µM [32]: > 60 min
Drug uptake [8]: 2000 µg
Drug metabolism (Hepatocyte [24]): 460 nM
half-life at 1 µM [33]: 990 min
Structure (SMILES): Cc1cccc(Nc2ccccc2C(=O)O[C@@H]2O[C@H](C(=O)O)[C@@H](O)[C@H](O)[C@H]2O)c1C
